ABHD5 PLIN5 PPI = ABHD5-PLIN5 interaction inhibitors, primary screen, cell lysate, split luciferase complementation, luminescence; Perilipin-5 (Homo sapiens) + 1-acylglycerol-3-phosphate O-acyltransferase ABHD5 (Homo …; Split G. princeps luciferase complementation, 4 h; inhibition, % at 4 µM; 360,000 tested, 0.78% active; AID 602281, 2012;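 active = inhibition above the mean inhibition across every tested compound plus 3 SD, cut at about 22% in these data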;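 also: 0% = DMSO only wells and the 100% control is not disclosed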
Rin1-Abl PPI inh = inhibitors of Rin1-Abl protein binding, primary screen, biochemical, TR-FRET; Tyrosine-protein kinase ABL1 (Homo sapiens) + Ras and Rab interactor 1 (Homo sapiens), …; inhibition, % at 7.35 µM; 360,000 tested, 0.4% active; AID 588664, 2011; in the data active = inhibition above about 5%, passing the limit was not always enough
MBD2 DNA inh = inhibitors of MBD2 binding to methylated DNA, primary screen, biochemical, TR-FRET, DNA-binding domain, human; 370,000 tested, 0.31% active; inhibition, % at 4.4 µM; MBD2 binding to methylated oligonucleotide; Methyl-CpG-binding domain protein 2 (Homo sapiens), Q9UBB5; in the data active = inhibition above about 13%
Target sequence (Q9UBB5 whole entry, looked up, the tested form may be a part): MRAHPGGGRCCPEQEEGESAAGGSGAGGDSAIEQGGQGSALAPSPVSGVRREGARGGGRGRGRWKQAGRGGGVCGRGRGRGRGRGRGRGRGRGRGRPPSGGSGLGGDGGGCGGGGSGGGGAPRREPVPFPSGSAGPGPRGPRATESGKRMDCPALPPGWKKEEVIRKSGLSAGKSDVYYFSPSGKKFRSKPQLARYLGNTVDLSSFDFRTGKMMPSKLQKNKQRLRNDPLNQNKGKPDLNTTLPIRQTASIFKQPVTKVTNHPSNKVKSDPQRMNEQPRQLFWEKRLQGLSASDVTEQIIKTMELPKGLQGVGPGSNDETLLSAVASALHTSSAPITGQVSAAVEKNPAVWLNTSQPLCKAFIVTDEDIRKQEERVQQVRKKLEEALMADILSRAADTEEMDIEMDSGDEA
Arr AP2 block = inhibitors of beta-arrestin/AP2 binding, primary screen, biochemical, GPCR trafficking, flow cytometry | beta-arrestin 1 C-terminal peptide binding to AP2 beta2-adaptin appendage (human) | FITC-arrestin peptide / GST-AP2 beads; AP2 beta2 appendage carries R879A mutation | inhibition, % at 10 µM | 340,000 tested, 0.31% active;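 active = inhibition above a set limit, near 3 SD of compounds lacking own fluorescence, cut at about 54% in these data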;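 also: plate controls were DMSO wells for no effect and 5 µM unlabelled arrestin peptide for full effect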
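System: GST-tagged AP2 beta2-adaptin appendage (R879A) on 4 µm glutathione beads / Reagent: FITC-arrestin peptide, 50 nM / Detection: HyperCyt-sampled flow cytometry, FL1 channel, ex 488/em 535 nm / Timing: 12 min plus 1 h, RT / Buffer or medium: PBS plus Tween 20 (0.05%) and BSA (0.1%)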
B2AR ag = beta2AR agonists driving receptor internalization, primary screen, cell-based, FAP fluorogen, flow cytometry. Beta-2 adrenergic receptor (Homo sapiens), P07550. Am2.2-beta2AR cells. response, % (concentration not given with the values). 340,000 tested, 0.43% active. AID 504454, 2011;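 active = response above a set limit, near 3 SD of response in nonfluorescent compounds, cut at about 42% in these data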
UHRF1 binding = UHRF1 methylated DNA binding inhibitors, primary screen, counter-screen for MBD2 inhibitor project, biochemical, TR-FRET, human UHRF1, single concentration. 370,000 tested, 0.75% active. AID 687016, 2013. inhibition, % at 4.4 µM. UHRF1 binding to methylated oligo. E3 ubiquitin-protein ligase UHRF1 (Homo sapiens), Q96T88; in the data active = inhibition above about 21%;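 also: UHRF1 SRA domain binding a hemimethylated CpG hairpin DNA probe; 0% = median of test compound wells and 100% = reference inhibitor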
* = called active by the depositor; i = inactive; · = no result shown. This is a sample that favours compounds with a hit; in the whole collection about 2.5% have one here.

SMILES	ABHD5 PLIN5 PPI	Rin1-Abl PPI inh	MBD2 DNA inh	Arr AP2 block	B2AR ag	UHRF1 binding
CC(c1ccccc1)n1cc(C(=O)N2CCCN(Cc3ccccc3)CC2)nn1 (centres undefined)	·	·	-4	·	·	-1
CNC[C@@H](Cc1ccccc1)NC[C@@H](CC1CCCCC1)NCCCc1ccccc1	13	0	-8	10	26	0
O=C(CSc1nnc(-c2cccnc2)n1-c1ccccc1)c1ccccc1Cl	·	·	0	·	·	-1
O=C(Nc1ccc2c(c1)OCCO2)c1ccccn1	-2	0	-1	24	-1	1
Cc1ccccc1CS(=O)(=O)Cc1ccc(C(=O)Nc2c(C)cccc2C)o1	·	·	-3	·	·	-1
CSc1ccc(C(=O)C2CCCN(C(=O)c3cccnc3SC)C2)cc1 (centres undefined)	5	-10	13	38	-7	26*
CNc1ccc(Br)cc(C(=O)/C=C/c2ccc(OC)cc2)c1=O	12	7	8	21	-6	12
CCOC(=O)c1sc2nc(-c3ccco3)c3c(c2c1N)CC(C)(C)OC3	30*	1	-1	33	-9	7
COc1cc(/C=N/NC(=O)c2nnn(-c3nonc3N)c2C(C)C)ccc1OCc1ccc(F)cc1	-12	-2	10	17	10	21*
CCN(CC)c1ccc(C=Nn2c(C)nnc2C)cc1	·	·	-4	·	·	2
COc1cccc(OC)c1C(=O)Oc1ccc2c(c1)O/C(=C\c1ccncc1)C2=O	8	-2	-5	4	24	37*
COc1ccc2c(C(c3ccccc3O)C3CCCN3S(=O)(=O)c3ccc(C)cc3)cn(C)c2c1 (centres undefined)	·	·	3	·	·	4
O=C(CSc1nnc(-c2ccc(Cl)cc2)n1-c1ccccc1)NN=Cc1c[nH]c2ccccc12	·	·	2	·	·	0
CC1=NNC(=O)/C1=C\c1cn(-c2ccccc2)nc1-c1ccc(F)cc1	6	2	·	42	108*	·
COc1cc(-c2nnc(COc3ccc(Cl)cc3C)o2)cc(OC)c1OC	1	1	-3	5	9	-3
COc1ccc(C(=O)/C=C(\Nc2ccc(Br)c(C)c2)c2ccc(OC)cc2OC)c(OC)c1	·	·	-1	·	·	1
Cc1ccsc1CN(C)c1ncnc2ccc(-c3ccoc3)cc12	10	-3	-7	·	·	-3
COc1ccc(Cc2c(C(C)(C)C)nc3ccc(C)cn23)c(C)c1	4	0	9	·	·	24*
O=C1OC(c2ccccc2)/C(=C(/O)c2ccc(Cl)cc2)C1=O (centres undefined)	16	4	7	0	0	6
Cc1ccc(OCCN2CCOCC2)cc1C	4	6	-3	-3	4	-2
Cc1ccc(NC(=O)Cn2c(C)cc(C)c(C#N)c2=O)c(Cl)c1	4	-2	-4	-11	-6	-2
Brc1ccc(-c2nc3ccc(Br)cn3c2Cc2ccccc2)cc1	3	-23	8	·	·	21*
COC(=O)c1ccc2nc(-c3ccc(C#N)cc3)c(Cc3ccsc3)n2c1	13	·	5	·	·	22*
N#C/C(=C\c1cccs1)C(=O)c1ccccc1Cl	·	·	2	2	54*	-1
COc1cc(-c2nnc(SCc3cc(=O)oc4cc(O)c(O)cc34)o2)cc(OC)c1OC	-8	3	29*	10	10	52*
SMILES	ABHD5 PLIN5 PPI	Rin1-Abl PPI inh	MBD2 DNA inh	Arr AP2 block	B2AR ag	UHRF1 binding
CCOC(=O)c1c(-c2ccccc2)c2cc(OC)ccc2n1CCCN(C)C	10	0	-1	12	6	26*
COc1ccc(/C=C/c2c([N+](=O)[O-])c(=O)n(C)c(=O)n2C)cc1OC	-6	4	-1	-7	10	1
O=C(COC(=O)c1ccc(Sc2ncn[nH]2)c([N+](=O)[O-])c1)Nc1ccc(Cl)c(Cl)c1	·	·	-1	·	·	0
Cc1cc(C)n(-c2nc(Nc3ccccc3C)nc(-n3nc(C)cc3C)n2)n1	·	·	5	·	·	2
CCn1c(SCC(=O)Nc2ccc3c(c2)c2ccccc2n3CC)nnc1-c1ccco1	46*	3	-2	6	7	0
COc1cc(CNCCc2ccc(S(N)(=O)=O)cc2)ccc1OCC(=O)NC1CCCCC1	0	5	11	1	-7	20
O=C(NCC(O)c1ccccc1)c1ccccc1 (centres undefined)	-5	1	-1	-6	5	7
CCOC(=O)N1CCN(C(=O)C[C@H]2C[C@@]3(C(=O)OC)C(=C[C@H](C4CCCC4)O[C@@H]3C)N(Cc3ccc(Cl)cc3Cl)C2=O)CC1	·	·	-2	·	·	-4
O=C(NCCCc1ccccc1)C1CCC(=O)N(Cc2ccc(Cl)cc2)C1 (centres undefined)	7	-2	6	14	-11	21*
CCC1=NN(C(=O)C(=O)Nc2ccc(Br)cc2)C(O)(C(F)(F)F)C1 (centres undefined)	21	1	-2	16	14	2
Clc1ccc2nc(CN3CCCCC3)cn2c1	-4	3	1	5	-4	27*
CC1(C)CC[C@]2(C(=O)n3ccnc3)CC[C@]3(C)[C@H](C(=O)C=C4[C@@]5(C)C=C(C#N)C(=O)C(C)(C)[C@@H]5CC[C@]43C)[C@@H]2C1	3	4	0	36	59*	-1
Cc1ccc(CC(=O)N2CCN(c3cccc(C(F)(F)F)c3)CC2)cc1	3	0	-2	-3	4	2
O=C(Nc1nc(-c2ccco2)c(-c2ccco2)s1)c1cnccn1	·	·	13	·	·	40*
Cc1nc2ccc(NC(=O)c3ccc(S(=O)(=O)N(C)c4ccccc4)cc3)cc2s1	5	-2	1	-22	13	26*
CCN(CC)CC(C)OC(=O)COc1ccc(OC)cc1 (centres undefined)	3	-5	-3	-2	0	24*
O=C(Nc1cccc(OCC(=O)N2CCOCC2)c1)c1cccc([N+](=O)[O-])c1	1	2	-3	-2	-2	34*
CN(C)S(=O)(=O)c1cccc(-n2sc3ccccc3c2=O)c1	47*	1	-2	20	2	1
O=C(Nc1cc(C(=O)N2CCCC2)ccc1N1CCCC1)c1ccccc1F	-5	0	4	-5	30	5

Assay outcomes: PubChem BioAssay, several laboratories
